Active and inactive are the calls of the source.
Experiments:
Homo sapiens = species on record: Homo sapiens; assay: Percent of Parent compound remaining after 20 min incubation with human liver microsomes (Human microsomal stability); format: functional
Method in brief: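 Compounds at 10 μg/mL were incubated with human liver microsomes for 20 min. Metabolic stability is reported as % parent compound remaining.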

[1] = molecular target: T1, Muscarinic acetylcholine receptor M2 (Homo sapiens, UniProt P08172); assay: Binding affinity for human Muscarinic acetylcholine receptor M2
T1 sequence (P08172 whole entry): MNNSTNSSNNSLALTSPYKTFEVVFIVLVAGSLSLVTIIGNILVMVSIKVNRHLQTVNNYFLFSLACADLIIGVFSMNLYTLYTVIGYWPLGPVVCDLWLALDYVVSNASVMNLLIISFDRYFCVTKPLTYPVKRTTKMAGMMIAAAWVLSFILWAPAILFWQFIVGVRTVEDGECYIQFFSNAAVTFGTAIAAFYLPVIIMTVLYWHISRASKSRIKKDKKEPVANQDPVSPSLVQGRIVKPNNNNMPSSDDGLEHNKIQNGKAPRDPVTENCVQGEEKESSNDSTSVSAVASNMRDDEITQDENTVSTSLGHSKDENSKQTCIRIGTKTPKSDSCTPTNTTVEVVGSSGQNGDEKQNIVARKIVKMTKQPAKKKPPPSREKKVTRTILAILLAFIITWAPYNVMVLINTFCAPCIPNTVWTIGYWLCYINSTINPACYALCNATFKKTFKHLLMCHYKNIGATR

Rattus norvegicus [2] = assay: ACh released compared with baseline (100%) in rat striatum after iv administration (0-2 h,10 mg/kg, 20% HPbetaCD) using microdialysis assay; format: functional
Rattus norvegicus [3] = assay: Orally active dose in passive avoidance response (PAR); inactive; format: functional, organism-based
Method in brief: (§1)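 Rat passive avoidance response, a reference-memory cognitive paradigm, with oral dosing. The value is the orally active dose in mg/kg, defined as a significant change in latency over vehicle (4% MC), p < 0.05 by Dunnett's T test, n = 36.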

Rattus norvegicus [4] = assay: ACh released compared with baseline (100%) in rat striatum after peroral administration (0-2 h,10 mg/kg, 20% HPbetaCD) using microdialysis assay; format: functional
Method in brief: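 Rat striatal microdialysis: single oral dose of 10 mg/kg in 20% HPβCD vehicle. ACh in dialysate collected from 0 to 2 h, expressed as % of preinjection baseline (baseline = 100%). ACh release is measured in the presence of neostigmine. Stimulation over baseline was judged by Duncan's Multiple Range Statistic.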

Rattus norvegicus [5] = assay: Orally active dose in passive avoidance response (PAR); format: functional; method in brief: as §1
[6] = Area under curve (high throughput single measurement) after peroral administration (10 mg/kg, 0-6 hr) in rat was determined; details: in vivo, po

| Compound | Ki [1] | Activity (Rattus norvegicus [4]) | also measured |
| --- | --- | --- | --- |
| CC(=C1CCN(C2CCN(C(=O)c3ccc(F)c4ccccc34)CC2)CC1)c1ccc(S(=O)(=O)C(C)C)cc1 | 9.6 nM | – | Activity (Homo sapiens): 74% |
| CC(C)Sc1ccc(CC2CCN(C3CCN(C(=O)c4cccc5ccccc45)CC3)CC2)cc1 | – | 110% | Activity (Rattus norvegicus [2]): 210%; Activity (Rattus norvegicus [3]): inactive |
| COc1ccc(S(=O)(=O)c2ccc(C3(C4CCN(C5CCN(C(=O)c6ccc(F)c7ccccc67)CC5)CC4)OCCO3)cc2)cc1 | – | 180% | PAR (Rattus norvegicus [5]): 0.1 mg/kg |
| CC(=C1CCN(C2CCN(C(=O)c3ccc(F)c4ccccc34)CC2)CC1)c1ccc([S+]([O-])C(C)C)cc1 (single isomer, unassigned; (+)) | 1.3 nM | 179% | – |
| CC(=C1CCN(C2CCN(C(=O)c3cccc(C)c3N)CC2)CC1)c1ccc([S+]([O-])C(C)C)cc1 (single isomer, unassigned; (-)) | 12 nM | – | – |
| CC(=C1CCN(C2CCN(C(=O)c3ccc(F)c4ccccc34)CC2)CC1)c1ccc([S+]([O-])C(C)C)cc1 (stereo in doubt; 13) [listing 2 of 2 here] | – | – | Activity (Homo sapiens): 66% |
| CC(=C1CCN(C2CCN(C(=O)c3cccc(C)c3N)CC2)CC1)c1ccc([S+]([O-])C(C)C)cc1 (stereo in doubt; 14) [listing 2 of 2 here] | – | – | Activity (Homo sapiens): 64% |
| Cc1cccc(C(=O)N2CCC(N3CCC(Cc4ccc(S(=O)(=O)c5cccc(Cl)c5)cc4)CC3)CC2)c1N [SCH-211803] | – | 180% | AUC at 6 h [6]: 908 ng·h/mL; PAR (Rattus norvegicus [5]): 0.001 mg/kg |

Further lines, with some results ahead:

| Ki [1] | Compound | Activity (Rattus norvegicus [4]) | also measured |
| --- | --- | --- | --- |
| 32 nM | CC(=C1CCN(C2CCN(C(=O)c3cccc(C)c3N)CC2)CC1)c1ccc(S(=O)(=O)C(C)C)cc1 | – | Activity (Homo sapiens): 80% |
| 221 nM | CC(C)S(=O)(=O)c1ccc(CC2CCN(C3CCN(C(=O)c4ccc(F)c5ccccc45)CC3)CC2)cc1 | – | – |
| 0.89 nM | CC(=C1CCN(C2CCN(C(=O)c3cccc(C)c3N)CC2)CC1)c1ccc([S+]([O-])C(C)C)cc1 (single isomer, unassigned; (+)) | 225% | PAR (Rattus norvegicus [5]): 0.0001 mg/kg |
| 2.4 nM | CC(=C1CCN(C2CCN(C(=O)c3ccc(F)c4ccccc34)CC2)CC1)c1ccc([S+]([O-])C(C)C)cc1 (single isomer, unassigned; (-)) | 155% | – |
| 2.7 nM | CC(=C1CCN(C2CCN(C(=O)c3ccc(F)c4ccccc34)CC2)CC1)c1ccc([S+]([O-])C(C)C)cc1 (stereo in doubt; 13) [listing 1 of 2 here] | – | – |
| 6.6 nM | CC(=C1CCN(C2CCN(C(=O)c3cccc(C)c3N)CC2)CC1)c1ccc([S+]([O-])C(C)C)cc1 (stereo in doubt; 14) [listing 1 of 2 here] | – | – |
